Reference: ChEMBL document CHEMBL5321203, “8-Amide and 8-carbamate substitution patterns as modulators of 7-hydroxy-4-methylcoumarin's antidepressant profile: Synthesis, biological evaluation and docking studies” (Eur J Med Chem, 2023)
One block for each compound: values may come before it. The source made the active and inactive calls. The rule behind the calls is not given here.

How the values were obtained:
[1] = target: T1, Amine oxidase [flavin-containing] A (Homo sapiens, UniProt P21397); experiment: Inhibition of recombinant human MAO-A expressed in baculovirus infected BTITN-5B1-4 insect cells using p-tyramine as substrate at 100 uM incubated for 10 mins followed by substrate addition measured after 15 mins by Amplex Red assay; details: bti-tn-5b1-4, 25 min
T1 sequence (P21397 whole entry): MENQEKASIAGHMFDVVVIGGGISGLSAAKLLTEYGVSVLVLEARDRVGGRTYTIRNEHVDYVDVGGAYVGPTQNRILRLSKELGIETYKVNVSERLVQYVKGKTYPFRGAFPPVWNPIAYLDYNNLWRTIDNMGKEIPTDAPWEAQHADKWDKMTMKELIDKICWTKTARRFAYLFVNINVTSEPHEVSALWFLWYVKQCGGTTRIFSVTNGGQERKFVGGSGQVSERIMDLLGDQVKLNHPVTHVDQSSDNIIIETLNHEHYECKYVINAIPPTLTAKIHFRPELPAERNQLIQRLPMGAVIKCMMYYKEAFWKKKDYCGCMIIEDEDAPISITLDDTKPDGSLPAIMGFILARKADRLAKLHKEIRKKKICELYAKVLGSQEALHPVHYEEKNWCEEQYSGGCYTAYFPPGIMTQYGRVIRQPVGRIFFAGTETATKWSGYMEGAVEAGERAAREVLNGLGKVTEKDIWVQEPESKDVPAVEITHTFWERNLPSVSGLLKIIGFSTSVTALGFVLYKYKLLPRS
Method in brief: (§1)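 Microsomal hMAO-A from baculovirus-infected BTI-TN 5B1-4 cells, 1.1 μg protein, in 0.05 M sodium phosphate pH 7.4, preincubated with compound 10 min at 37 °C. Started with 200 μM Amplex Red, 1 U/mL HRP and 1 mM p-tyramine (final). Resorufin fluorescence (ex 545/em 590 nm) read over 15 min at 37 °C; background without enzyme subtracted; vehicle controls run.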

[2] = target: T2, Amine oxidase [flavin-containing] B (Homo sapiens, UniProt P27338); experiment: Inhibition of recombinant human MAO-B expressed in baculovirus infected BTITN-5B1-4 insect cells using p-tyramine as substrate incubated for 10 mins followed by substrate addition measured after 15 mins by Amplex Red assay; parameters: species or system BTI-TN-5B1-4
T2 sequence (P27338 whole entry): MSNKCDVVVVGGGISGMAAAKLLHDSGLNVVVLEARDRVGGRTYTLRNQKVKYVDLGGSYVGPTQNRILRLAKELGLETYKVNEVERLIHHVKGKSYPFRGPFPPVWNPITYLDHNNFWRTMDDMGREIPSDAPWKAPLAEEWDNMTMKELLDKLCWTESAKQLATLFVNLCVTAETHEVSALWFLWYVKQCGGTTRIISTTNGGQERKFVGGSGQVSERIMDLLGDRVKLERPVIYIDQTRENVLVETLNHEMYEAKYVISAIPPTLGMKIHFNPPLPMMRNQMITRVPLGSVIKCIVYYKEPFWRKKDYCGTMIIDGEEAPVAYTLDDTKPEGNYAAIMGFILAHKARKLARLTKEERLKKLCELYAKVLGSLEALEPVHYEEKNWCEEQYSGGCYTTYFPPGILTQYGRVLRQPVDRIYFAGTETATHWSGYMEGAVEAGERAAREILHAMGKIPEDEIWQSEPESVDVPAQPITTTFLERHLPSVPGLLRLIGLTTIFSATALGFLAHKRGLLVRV

[3] = target: T2, Amine oxidase [flavin-containing] B; experiment: Inhibition of recombinant human MAO-B expressed in baculovirus infected BTITN-5B1-4 insect cells using p-tyramine as substrate at 100 uM incubated for 10 mins followed by substrate addition measured after 15 mins by Amplex Red assay; details: bti-tn-5b1-4, 25 min
[4] = target: T2, Amine oxidase [flavin-containing] B; experiment: Inhibition of recombinant human MAO-B expressed in baculovirus infected BTITN-5B1-4 insect cells using p-tyramine as substrate at 100 uM incubated for 10 mins followed by substrate addition measured after 15 mins by Amplex Red assay relative to control; details: BTI-TN-5B1-4, human, 25 min
[5] = target: T1, Amine oxidase [flavin-containing] A; experiment: Inhibition of recombinant human MAO-A expressed in baculovirus infected BTITN-5B1-4 insect cells using p-tyramine as substrate incubated for 10 mins followed by substrate addition measured after 15 mins by Amplex Red assay; parameters: species or system BTI-TN-5B1-4
[6] = system: SH-SY5Y; experiment: Neurotoxicity against human SH-SY5Y cells assessed as reduction in cell viability at 100 uM incubated for 24 hrs by MTT assay; format: functional, cell-based
Method in brief: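 SH-SY5Y cells in Ham's F12/EMEM 1:1 with 15% FBS, seeded at 2×10^5 cells/mL and grown 24 h. Treated with 100 μM compound (1% DMSO) for 24 h, then MTT for 2 h; formazan dissolved in DMSO and absorbance read at 540 nm. Viability as % of vehicle control; at least 3 experiments, ANOVA with Bonferroni test.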

[7] = Permeability coefficient of compound incubated for 120 mins by UV-Vis spectroscopy based PAMPA-BBB assay
[8] = Metabolic stability in human liver microsomes assessed as intrinsic clearance at 1 uM measured upto 60 mins by UPLC-MS/MS analysis; format: ADME, Microsome; details: read-out: CLH
[9] = Metabolic stability in mouse liver microsomes assessed as intrinsic clearance at 1 uM measured upto 60 mins by UPLC-MS/MS analysis; format: ADME, Microsome; details: read-out: CLH
[10] = Metabolic stability in mouse liver microsomes assessed as half life at 1 uM measured upto 60 mins by UPLC-MS/MS analysis; format: ADME, Microsome
[11] = Chemical stability of compound in NaHCO3/Na2CO3 at pH 10.4 assessed as compound remaining at 10 uM incubated overnight by UPLC-MS/MS analysis; format: physicochemical; details: NaHCO3/Na2CO3 buffer, read-out: Stability
Method in brief: (§2)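 Overnight incubation at room temperature, 10 μM final. Buffers: pH 3.5 CH₃COONa/CH₃COOH 0.1 M; pH 7.4 NaH₂PO₄/NaHPO₄ 10 mM; pH 10.4 NaHCO₃/Na₂CO₃ 0.5 M. Aliquots taken at t = 0 and after incubation, analysed by UPLC-MS/MS; expressed as % remaining.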

[12] = Metabolic stability in human liver microsomes assessed as half life at 1 uM measured upto 60 mins by UPLC-MS/MS analysis; format: ADME, Microsome
[13] = Metabolic stability in human liver microsomes assessed as compound remaining at 1 uM measured upto 60 mins by UPLC-MS/MS analysis; format: ADME, Microsome; details: read-out: Stability
[14] = Chemical stability of compound in CH3COONa/CH3COOH at pH 3.5 assessed as compound remaining at 10 uM incubated overnight by UPLC-MS/MS analysis; format: physicochemical; details: CH3COONa/CH3COOH buffer, read-out: Stability; method in brief: as §2
[15] = Chemical stability of compound in NaH2PO4/NaHPO4 at pH 7.4 assessed as compound remaining at 10 uM incubated overnight by UPLC-MS/MS analysis; format: physicochemical; details: NaH2PO4/NaHPO4 buffer, read-out: Stability; method in brief: as §2
[16] = Metabolic stability in mouse liver microsomes assessed as compound remaining at 1 uM measured upto 60 mins by UPLC-MS/MS analysis; format: ADME, Microsome; details: read-out: Stability
[17] = target: T1, Amine oxidase [flavin-containing] A; experiment: Inhibition of recombinant human MAO-A expressed in baculovirus infected BTITN-5B1-4 insect cells using p-tyramine as substrate at 100 uM incubated for 10 mins followed by substrate addition measured after 15 mins by Amplex Red assay relative to control; details: BTI-TN-5B1-4, human, 25 min; method in brief: as §1

Compound: Cc1cc(=O)oc2c(NC(=O)C(C)C)c(O)ccc12
- inhibition (INH) [1]: Not Active
- IC50 [2]: 31 µM
- inhibition (INH) [3]: Not Active

Compound: Cc1cc(=O)oc2c(NC(=O)Oc3ccccc3)c(O)ccc12
- inhibition (INH) [1]: Not Active
- Activity [6]: Active

Compound: COc1cc(C(=O)Nc2c(O)ccc3c(C)cc(=O)oc23)cc(OC)c1OC
- inhibition at 100 µM [4]: 50%
- inhibition (INH) [1]: Not Active
- IC50 [2]: 68.3 µM

Compound: Cc1cc(=O)oc2c(NC(=O)OCc3ccccc3)c(O)ccc12
- IC50 [5]: 17.2 µM

Compound: Cc1cc(=O)oc2c(NC(=O)/C=C/c3ccccc3)c(O)ccc12
- IC50 [5]: 0.022 µM

Compound: Cc1cc(=O)oc2c(NC(=O)CC(C)(C)C)c(O)ccc12
- inhibition (INH) [1]: Not Active
- IC50 [2]: 7.35 µM

Compound: Cc1ccc(C(=O)Nc2c(O)ccc3c(C)cc(=O)oc23)cc1
- microsomal CLint at 1 µM [8]: 196 µL/min/mg
- microsomal CLint at 1 µM [9]: 131 µL/min/mg
- half-life at 1 µM [10]: 17.1 min
- remaining at 10 µM [11]: 118%
- half-life at 1 µM [12]: 6.84 min
- remaining at 1 h, 1 µM [13]: 0.5%
- remaining at 10 µM [14]: 98%
- remaining at 10 µM [15]: 113%
- Papp at 2 h [7]: 8.6 ×10⁻⁶ cm/s
- remaining at 1 h, 1 µM [16]: 8.3%

Compound: O=C(NCCN1CCOCC1)c1ccc(Cl)cc1 [MOCLOBEMIDE]
- inhibition at 100 µM [4]: 50%

Compound: Cc1cc(=O)oc2c(NC(=O)c3ccco3)c(O)ccc12
- IC50 [2]: 17.3 µM
- inhibition at 100 µM [17]: 50%

Second part, the compound after the results:

- inhibition (INH) [1]: Not Active
- IC50 [2]: 85.9 µM
Compound: Cc1cc(=O)oc2c(NC(=O)CCl)c(O)ccc12

- inhibition (INH) [1]: Not Active
- IC50 [2]: 52.7 µM
- inhibition (INH) [3]: Not Active
Compound: CCC(=O)Nc1c(O)ccc2c(C)cc(=O)oc12

- inhibition at 100 µM [4]: 50%
- inhibition (INH) [1]: Not Active
Compound: COC(=O)Nc1c(O)ccc2c(C)cc(=O)oc12

- IC50 [5]: 9.19 µM
Compound: Cc1cc(=O)oc2c(NC(=O)OCCl)c(O)ccc12

- Papp at 2 h [7]: 4.9 ×10⁻⁶ cm/s
- inhibition (INH) [3]: Not Active
Compound: CCOC(=O)Nc1c(O)ccc2c(C)cc(=O)oc12

- IC50 [2]: 16.3 µM
- IC50 [5]: 38.1 µM
Compound: C=CC(=O)Nc1c(O)ccc2c(C)cc(=O)oc12

- inhibition (INH) [1]: Not Active
- inhibition (INH) [3]: Not Active
Compound: Cc1cc(=O)oc2c(NC(=O)OCC(C)C)c(O)ccc12

- IC50 [5]: 1.88 µM
Compound: Cc1cc(=O)oc2c(NC(=O)OC(C)C)c(O)ccc12
